From ChEMBL document CHEMBL1165943, “Design and synthesis of new anticancer pyrimidines with multiple-kinase inhibitory effect” (Bioorg Med Chem, 2010)

Assays:
Assay type in all cases: functional
K562 = assay: Cytotoxicity against human K562 cells assessed as cell growth at 10 uM; conditions: Homo sapiens, K562; read-out: Activity
Procedure, shortened: (§1)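 Single-dose screen at 10 μM across the 60-cell-line panel. Cells grown in RPMI 1640 with 5% FBS and 2 mM L-glutamine, seeded at 5,000–40,000 cells/well according to doubling time, and treated 24 h later. Exposure lasted 48 h at 37 °C, 5% CO₂. Adherent cells were fixed with cold TCA, suspension cells were fixed settled, and both were stained with SRB and read at 515 nm. Growth % was recorded, with inhibition % = 100 − growth %.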

MOLT-4 = assay: Cytotoxicity against human MOLT4 cells assessed as cell growth at 10 uM; conditions: Homo sapiens, MOLT-4; read-out: Activity; procedure, shortened: as §1
SR = assay: Cytotoxicity against human SR cells assessed as cell growth at 10 uM; conditions: Homo sapiens, SR; read-out: Activity; procedure, shortened: as §1
EKVX = assay: Cytotoxicity against human EKVX cells assessed as cell growth at 10 uM; conditions: Homo sapiens, EKVX; read-out: Activity
Procedure, shortened: (§2)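 Single-concentration screen at 10 μM across the 60-cell-line panel (nine tissue types); growth percentage recorded per cell line, with inhibition taken as 100 minus growth percentage.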

NCI-H226 = assay: Cytotoxicity against human NCI-H226 cells assessed as cell growth at 10 uM; conditions: Homo sapiens, NCI-H226; read-out: Activity; procedure, shortened: as §1
NCI-H23 = assay: Cytotoxicity against human NCI-H23 cells assessed as cell growth at 10 uM; conditions: Homo sapiens, NCI-H23; read-out: Activity; procedure, shortened: as §1
NCI-H322M = assay: Cytotoxicity against human NCI-H322M cells assessed as cell growth at 10 uM; conditions: Homo sapiens, NCI-H322M; read-out: Activity; procedure, shortened: as §1
NCI-H522 = assay: Cytotoxicity against human NCI-H522 cells assessed as cell growth at 10 uM; conditions: Homo sapiens, NCI-H522; read-out: Activity; procedure, shortened: as §1
HCC 2998 = assay: Cytotoxicity against human HCC2998 cells assessed as cell growth at 10 uM; conditions: Homo sapiens, HCC 2998; read-out: Activity; procedure, shortened: as §2
HCT-116 = assay: Cytotoxicity against human HCT116 cells assessed as cell growth at 10 uM; conditions: Homo sapiens, HCT-116; read-out: Activity; procedure, shortened: as §2
HCT-15 = assay: Cytotoxicity against human HCT15 cells assessed as cell growth at 10 uM; conditions: Homo sapiens, HCT-15; read-out: Activity; procedure, shortened: as §2
KM12 = assay: Cytotoxicity against human KM12 cells assessed as cell growth at 10 uM; conditions: Homo sapiens, KM12; read-out: Activity; procedure, shortened: as §1
SW-620 = assay: Cytotoxicity against human SW620 cells assessed as cell growth at 10 uM; conditions: Homo sapiens, SW-620; read-out: Activity; procedure, shortened: as §1
SF-295 = assay: Cytotoxicity against human SF295 cells assessed as cell growth at 10 uM; conditions: Homo sapiens, SF-295; read-out: Activity; procedure, shortened: as §1
SF-539 = assay: Cytotoxicity against human SF539 cells assessed as cell growth at 10 uM; conditions: Homo sapiens, SF-539; read-out: Activity; procedure, shortened: as §1
SNB-75 = assay: Cytotoxicity against human SNB75 cells assessed as cell growth at 10 uM; conditions: Homo sapiens, SNB-75; read-out: Activity; procedure, shortened: as §1
Malme-3M = assay: Cytotoxicity against human MALME-3M cells assessed as cell growth at 10 uM; conditions: Homo sapiens, Malme-3M; read-out: Activity; procedure, shortened: as §1
M14 = assay: Cytotoxicity against human M14 cells assessed as cell growth at 10 uM; conditions: Homo sapiens, M14; read-out: Activity; procedure, shortened: as §1
SK-MEL-2 = assay: Cytotoxicity against human SK-MEL-2 cells assessed as cell growth at 10 uM; conditions: Homo sapiens, SK-MEL-2; read-out: Activity; procedure, shortened: as §1
SK-MEL-28 = assay: Cytotoxicity against human SK-MEL-28 cells assessed as cell growth at 10 uM; conditions: Homo sapiens, SK-MEL-28; read-out: Activity; procedure, shortened: as §1
SK-MEL-5 = assay: Cytotoxicity against human SK-MEL-5 cells assessed as cell growth at 10 uM; conditions: Homo sapiens, SK-MEL-5; read-out: Activity; procedure, shortened: as §1
IGROV-1 = assay: Cytotoxicity against human IGROV1 cells assessed as cell growth at 10 uM; conditions: Homo sapiens, IGROV-1; read-out: Activity; procedure, shortened: as §1
OVCAR-3 = assay: Cytotoxicity against human OVCAR-3 cells assessed as cell growth at 10 uM; conditions: Homo sapiens, OVCAR-3; read-out: Activity; procedure, shortened: as §1
OVCAR-5 = assay: Cytotoxicity against human OVCAR5 cells assessed as cell growth at 10 uM; conditions: Homo sapiens, OVCAR-5; read-out: Activity; procedure, shortened: as §1
NCI/ADR-RES = assay: Cytotoxicity against human NCI/ADR-RES cells assessed as cell growth at 10 uM; conditions: Homo sapiens, NCI/ADR-RES; read-out: Activity; procedure, shortened: as §1
SK-OV-3 = assay: Cytotoxicity against human SKOV3 cells assessed as cell growth at 10 uM; conditions: Homo sapiens, SK-OV-3; read-out: Activity; procedure, shortened: as §1
786-0 = assay: Cytotoxicity against human 786-0 cells assessed as cell growth at 10 uM; conditions: Homo sapiens, 786-0; read-out: Activity; procedure, shortened: as §2
A498 = assay: Cytotoxicity against human A498 cells assessed as cell growth at 10 uM; conditions: Homo sapiens, A498; read-out: Activity; procedure, shortened: as §2
ACHN = assay: Cytotoxicity against human ACHN cells assessed as cell growth at 10 uM; conditions: Homo sapiens, ACHN; read-out: Activity; procedure, shortened: as §2
CAKI-1 = assay: Cytotoxicity against human Caki1 cells assessed as cell growth at 10 uM; conditions: Homo sapiens, CAKI-1; read-out: Activity; procedure, shortened: as §2
TK-10 = assay: Cytotoxicity against human TK10 cells assessed as cell growth at 10 uM; conditions: Homo sapiens, TK-10; read-out: Activity; procedure, shortened: as §1
UO-31 = assay: Cytotoxicity against human UO31 cells assessed as cell growth at 10 uM; conditions: Homo sapiens, UO-31; read-out: Activity; procedure, shortened: as §1
PC-3 = assay: Cytotoxicity against human PC3 cells assessed as cell growth at 10 uM; conditions: Homo sapiens, PC-3; read-out: Activity; procedure, shortened: as §1
DU-145 = assay: Cytotoxicity against human DU145 cells assessed as cell growth at 10 uM; conditions: Homo sapiens, DU-145; read-out: Activity; procedure, shortened: as §2
MCF7 = assay: Cytotoxicity against human MCF7 cells assessed as cell growth at 10 uM; conditions: Homo sapiens, MCF7; read-out: Activity; procedure, shortened: as §1
MDA-MB-231 = assay: Cytotoxicity against human MDA-MB-231 cells assessed as cell growth at 10 uM; conditions: Homo sapiens, MDA-MB-231; read-out: Activity; procedure, shortened: as §1
BT-549 = assay: Cytotoxicity against human BT549 cells assessed as cell growth at 10 uM; conditions: Homo sapiens, BT-549; read-out: Activity; procedure, shortened: as §2
T47D = assay: Cytotoxicity against human T47D cells assessed as cell growth at 10 uM; conditions: Homo sapiens, T47D; read-out: Activity; procedure, shortened: as §1
MDA-MB-468 = assay: Cytotoxicity against human MDA-MB-468 cells assessed as cell growth at 10 uM; conditions: Homo sapiens, MDA-MB-468; read-out: Activity; procedure, shortened: as §1

| SMILES | growth at 10 µM (K562) [%] | growth at 10 µM (MOLT-4) [%] | growth at 10 µM (SR) [%] | growth at 10 µM (EKVX) [%] | growth at 10 µM (NCI-H226) [%] | growth at 10 µM (NCI-H23) [%] | growth at 10 µM (NCI-H322M) [%] | growth at 10 µM (NCI-H522) [%] | growth at 10 µM (HCC 2998) [%] | growth at 10 µM (HCT-116) [%] | growth at 10 µM (HCT-15) [%] | growth at 10 µM (KM12) [%] | growth at 10 µM (SW-620) [%] | growth at 10 µM (SF-295) [%] | growth at 10 µM (SF-539) [%] | growth at 10 µM (SNB-75) [%] | growth at 10 µM (Malme-3M) [%] | growth at 10 µM (M14) [%] | growth at 10 µM (SK-MEL-2) [%] | growth at 10 µM (SK-MEL-28) [%] | other results |
| --- | --- | --- | --- | --- | --- | --- | --- | --- | --- | --- | --- | --- | --- | --- | --- | --- | --- | --- | --- | --- | --- |
| c1ccc(-c2ccc(-c3ccnc(Nc4ccc(N(c5ccccc5)c5ccccc5)cc4)n3)cn2)cc1 | 94.9 | 91.2 | 38.7 | 103 | 115 | 145 | 88.5 | 94 | 112 | 40.6 | 102 | 97 | 78.3 | 124 | 84.2 | 102 | 65.2 | 90.2 | 102 | 118 | growth at 10 µM (SK-MEL-5): 118%; growth at 10 µM (IGROV-1): 67.2%; growth at 10 µM (OVCAR-3): 125%; growth at 10 µM (OVCAR-5): 106%; growth at 10 µM (NCI/ADR-RES): 125%; growth at 10 µM (SK-OV-3): 119%; growth at 10 µM (786-0): 71.5%; growth at 10 µM (A498): 96.2%; growth at 10 µM (ACHN): 96.5%; growth at 10 µM (CAKI-1): 83.7%; growth at 10 µM (TK-10): 113%; growth at 10 µM (UO-31): 72.4%; growth at 10 µM (PC-3): 87.1%; growth at 10 µM (DU-145): 115%; growth at 10 µM (MCF7): 96.6%; growth at 10 µM (MDA-MB-231): 123%; growth at 10 µM (BT-549): 102%; growth at 10 µM (T47D): 111%; growth at 10 µM (MDA-MB-468): 105% |
| CC(=O)c1ccc(-c2ccc(-c3ccnc(Nc4cc(C(F)(F)F)cc(C(F)(F)F)c4)n3)cn2)cc1 | 98.5 | 91 | 96.5 | 113 | 100 | 96.5 | 103 | 102 | 104 | 92.9 | 110 | 114 | 109 | 110 | 89.7 | 78.3 | 124 | 109 | 104 | 95.8 | growth at 10 µM (SK-MEL-5): 101%; growth at 10 µM (IGROV-1): 99.7%; growth at 10 µM (OVCAR-3): 119%; growth at 10 µM (OVCAR-5): 109%; growth at 10 µM (NCI/ADR-RES): 103%; growth at 10 µM (SK-OV-3): 93.5%; growth at 10 µM (786-0): 105%; growth at 10 µM (A498): 97.4%; growth at 10 µM (ACHN): 103%; growth at 10 µM (CAKI-1): 97.4%; growth at 10 µM (TK-10): 106%; growth at 10 µM (UO-31): 79.3%; growth at 10 µM (PC-3): 89.8%; growth at 10 µM (DU-145): 114%; growth at 10 µM (MCF7): 90.8%; growth at 10 µM (MDA-MB-231): 98.2%; growth at 10 µM (BT-549): 99.8%; growth at 10 µM (T47D): 91.6%; growth at 10 µM (MDA-MB-468): 106% |
| FC(F)(F)c1cc(Nc2nccc(-c3ccc(-c4ccccc4)nc3)n2)cc(C(F)(F)F)c1 | 91.5 | 93.4 | 97.8 | 101 | 115 | 98.5 | 99.7 | 83.3 | 124 | 81.6 | 99.9 | 105 | 110 | 114 | 95.8 | 86.8 | 123 | 81.4 | 91.6 | 109 | growth at 10 µM (SK-MEL-5): 102%; growth at 10 µM (IGROV-1): 77.8%; growth at 10 µM (OVCAR-3): 114%; growth at 10 µM (OVCAR-5): 111%; growth at 10 µM (NCI/ADR-RES): 101%; growth at 10 µM (SK-OV-3): 94.6%; growth at 10 µM (786-0): 101%; growth at 10 µM (A498): 110%; growth at 10 µM (ACHN): 96%; growth at 10 µM (CAKI-1): 91.6%; growth at 10 µM (TK-10): 99.5%; growth at 10 µM (UO-31): 87.2%; growth at 10 µM (PC-3): 90.3%; growth at 10 µM (DU-145): 109%; growth at 10 µM (MCF7): 83.2%; growth at 10 µM (MDA-MB-231): 87.3%; growth at 10 µM (BT-549): 106%; growth at 10 µM (T47D): 80.1%; growth at 10 µM (MDA-MB-468): 110% |
